This is an account of results in ChEMBL document CHEMBL1156948, “Statistical molecular design of a focused salicylidene acylhydrazide library and multivariate QSAR of inhibition of type III secretion in the Gram-negative bacterium Yersinia” (Bioorg Med Chem, 2010).

A word on the inhibition: it is the change of the read-out against control, counted positive when it falls.

Calls of active or inactive are those of the source. How the calls were made is not given here.

Assay [1] deals with Yersinia pseudotuberculosis. Briefly: Antibacterial activity against Yersinia pseudotuberculosis expressing pIB102 at 50 uM after 23 hrs by broth dilution assay. In kind it is functional, organism-based. Put shortly:
(§1)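 Wild-type pIB102 grown overnight in LB at room temperature, diluted to OD600 = 0.1 in LB with 2.5 mM CaCl2. Compound added from DMSO stock to final 50 and 100 µM. Incubated at 37 °C with absorbance at 595 nm read over 23 h.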

Assay [2] deals with Escherichia coli. Briefly: Antibacterial activity against Escherichia coli DH5[alpha] at 100 uM after 23 hrs by broth dilution assay. In kind it is functional, organism-based. Put shortly:
(§2)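 Overnight LB culture of E. coli DH5α grown at 37 °C, diluted to OD600 0.1 in LB with 2.5 mM CaCl2; compound added from DMSO stock to final 50 or 100 µM. Incubated at 37 °C with absorbance at 595 nm followed over 23 h.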
In general terms: In broth dilution the organism is exposed to a series of concentrations in liquid medium.

The test system of assay [3] is Escherichia coli. Briefly: Antibacterial activity against Escherichia coli DH5[alpha] at 50 uM after 23 hrs by broth dilution assay. The format is functional, organism-based. In outline:
as §2

Assay [4] concerns Yersinia pseudotuberculosis YPIII. Briefly: Inhibition of T3S in Yersinia pseudotuberculosis YPIII expressing yopE-luxAB at 25 uM after 3 hrs by luciferase reporter gene assay. In outline: (§3)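 Strain YPIII pIB102 (yopE-luxAB) grown overnight at room temperature in BHI with 5 mM EGTA and 20 mM MgCl2 (calcium depletion), adjusted to OD600 0.088–0.095. Compound added from DMSO at 1.56–200 µM final (eight concentrations). Shaken 1 h at room temperature, then 2 h at 37 °C. Decanal added and light emission read immediately. Triplicates, repeated at least three times.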
(A reporter such as luciferase makes a cellular process visible.)

Assay [5] shares this test system. Briefly: Inhibition of T3S in Yersinia pseudotuberculosis YPIII expressing yopE-luxAB at 50 uM after 3 hrs by luciferase reporter gene assay. Put shortly: as §3
The test system is the same in assay [6]. Briefly: Inhibition of T3S in Yersinia pseudotuberculosis YPIII expressing yopE-luxAB at 12.5 uM after 3 hrs by luciferase reporter gene assay. In outline: as §3
For assay [7] the test system is unchanged. Briefly: Inhibition of T3S in Yersinia pseudotuberculosis YPIII expressing yopE-luxAB at 1.56 uM after 3 hrs by luciferase reporter gene assay. In outline:
as §3

The test system of assay [8] is Yersinia pseudotuberculosis. Briefly: Antibacterial activity against Yersinia pseudotuberculosis expressing pIB102 at 100 uM after 23 hrs by broth dilution assay. The format is functional, organism-based. Put shortly: as §1
The subject of assay [9] is Yersinia pseudotuberculosis YPIII. Briefly: Inhibition of T3S in Yersinia pseudotuberculosis YPIII expressing yopE-luxAB at 3.13 uM after 3 hrs by luciferase reporter gene assay. In outline: as §3
Assay [10] has the same test system. Briefly: Inhibition of T3S in Yersinia pseudotuberculosis YPIII expressing yopE-luxAB at 100 uM after 3 hrs by luciferase reporter gene assay. Put shortly:
as §3

Assay [11] has the same test system. Briefly: Inhibition of T3S in Yersinia pseudotuberculosis YPIII expressing yopE-luxAB at 6.25 uM after 3 hrs by luciferase reporter gene assay. In outline: as §3
For assay [12] the test system is unchanged. Briefly: Inhibition of T3S in Yersinia pseudotuberculosis YPIII expressing yopE-luxAB at 200 uM after 3 hrs by luciferase reporter gene assay. In outline: as §3

Turning to `N#CCC(=O)N/N=C/c1cc(Br)ccc1O`, the result (in assay [1]; with Escherichia coli [2]; in the assay on Escherichia coli [3]; in assay [8]) was inactive. Besides, the inhibition in assay [4] is 55%; in [5], 86%; in [6], 22%; in [7], 0%; in [9] it was 11%; in assay [10], 97%. The figures for the inhibition in [11] and in assay [12] were 6% and 99%, respectively.

In the case of `COc1cc(C(=O)N/N=C/c2cc(Cl)cc(Cl)c2O)cc(OC)c1OC`, the outcome (in [1]; in the assay with Escherichia coli [2]; in the assay on Escherichia coli [3]; in assay [8]) was inactive. In addition, the inhibition in assay [4] is 18%; in assay [5], 27%; in assay [6] it was 14%; in assay [7] it was -10%; in assay [9], 13%; in assay [10], 29%. Moreover, the figures for the inhibition in assay [11] and in assay [12] were 8% and 40%, respectively.

Turning to `COc1ccc(Br)c(C(=O)N/N=C/c2cc([N+](=O)[O-])cc([N+](=O)[O-])c2O)c1`, the outcome (in assay [1]; in the assay with Escherichia coli [2]; with Escherichia coli [3]; in [8]) was inactive. Besides, the inhibition in assay [4] is 23%; in assay [5], 30%; in assay [6], 12%; in assay [7], -7%; in [9], 0%; in [10], 30%. The inhibition was 13% in assay [11] and 25% in assay [12].

`CC(C)(C)c1ccc(O)c(/C=N/NC(=O)c2ccc(Br)cc2)c1`: the outcome (in [1]; with Escherichia coli [2]; in the assay on Escherichia coli [3]; in assay [8]) was inactive. The inhibition was determined as 34% in assay [4]; 39% in [5]; 29% in [6]; 4% in assay [7]; 0% in assay [9]; 34% in assay [10]. Besides, the inhibition turned out to be 19% in assay [11] and 37% in assay [12].

In the case of `CCN(CC)c1ccc(/C=N/NC(=O)c2cc(Cl)cc(Cl)c2)c(O)c1`, the outcome (in [1]; in the assay with Escherichia coli [2]; with Escherichia coli [3]; in assay [8]) was inactive. For the same molecule, the inhibition in [4] is 34%; in assay [5], 43%; in assay [6] it was 29%; in assay [7], -6%; in assay [9] it was 19%; in assay [10], 46%. The inhibition in [11] was 22%; in assay [12] it was 46%.

As for `COc1ccc(Br)c(C(=O)N/N=C/c2cc(C(C)(C)C)ccc2O)c1`, the result (in assay [1]; in the assay on Escherichia coli [2]; with Escherichia coli [3]; in assay [8]) was inactive. The inhibition in assay [4] amounted to 18%; in assay [5], 33%; in assay [6], 26%; in assay [7] it was 3%; in assay [9], 0%; in assay [10], 22%. In addition, the inhibition is 6% in assay [11] and 20% in assay [12].

For the molecule `O=C(CC12CC3CC(CC(C3)C1)C2)N/N=C/c1ccc(Cl)cc1O`, the result (in assay [1]; in the assay with Escherichia coli [2]; in the assay on Escherichia coli [3]; in assay [8]) was inactive. Further, the inhibition was 25% in assay [4]; 32% in [5]; 19% in assay [6]; 0% in assay [7]; 7% in assay [9]; 26% in assay [10]. For the same molecule, the inhibition in assay [11] was determined as 18%; in assay [12], 29%.

As to `COc1cccc(/C=N/NC(=O)c2ccccc2[N+](=O)[O-])c1O`, the result (in [1]; in the assay with Escherichia coli [2]; in the assay on Escherichia coli [3]; in assay [8]) was inactive. Moreover, the inhibition in assay [4] was 19%; in [5] it was 32%; in assay [6], 12%; in assay [7] it was -5%; in assay [9] it was 19%; in assay [10] it was 68%. Moreover, the results for the inhibition in [11] and in [12] were 14% and 94%, respectively.

As to `CC(C)(C)c1ccc(O)c(/C=N/NC(=O)CC23CC4CC(CC(C4)C2)C3)c1`, the result (in assay [1]; with Escherichia coli [2]; with Escherichia coli [3]; in assay [8]) was inactive. For the same molecule, the inhibition in [4] was 17%; in assay [5] it was 10%; in assay [6], 13%; in assay [7] it was -6%; in assay [9], 3%; in assay [10] it was 17%. Further, the inhibition was 10% in assay [11] and -1% in assay [12].

Take `O=C(N/N=C/c1c(O)cc(O)cc1O)c1sc2ccccc2c1Cl`: the outcome (in [1]; in the assay with Escherichia coli [2]; with Escherichia coli [3]; in assay [8]) was inactive. The inhibition in [4] was found to be 44%; in assay [5] it was 70%; in assay [6], 33%; in [7] it was 2%; in assay [9] it was 10%; in [10], 79%. The inhibition was determined as 21% in assay [11] and 87% in assay [12].

As to `COc1ccc(/C=N/NC(=O)CCc2ccc(O)cc2)c(O)c1`, the result (in assay [1]; with Escherichia coli [2]; in the assay with Escherichia coli [3]; in [8]) was inactive. Besides, the inhibition in assay [4] is 12%; in [5], 22%; in [6] it was 16%; in [7], -2%; in assay [9], -1%; in assay [10], 45%. The inhibition turned out to be 4% in assay [11] and 88% in assay [12].

Take `COc1cc(Br)cc(/C=N/NC(=O)c2sc3ccccc3c2Cl)c1O`: the outcome (in assay [1]; in the assay on Escherichia coli [2]; with Escherichia coli [3]; in [8]) was inactive. The inhibition was 23% in assay [4]; 34% in assay [5]; 20% in assay [6]; -6% in assay [7]; 10% in [9]; 40% in assay [10]. Also, the inhibition in [11] turned out to be 12%; in assay [12] it was 39%.
